# Laboratory results: ChEMBL document CHEMBL2407024, “Antimicrobial activity of imidazo[1,5-a]quinoxaline derivatives with pyridinium moiety” (Eur J Med Chem, 2013)
# Non-standard residues stand in square brackets, D forms with d. Residues, ends and D or L forms follow the SMILES beside them. Orn = NCCC[C@H](N)C(=O)O
# Key:
# Candida albicans [1] = experiment: Fungicidal activity against Candida albicans 885-653 after 6 hrs; type: functional; settings: 885-653, 6 h
# Outline: (§1)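 Tubes of test compound (5 to 500 per ml, 1 mL in nutrient agar) with fungi were incubated at 26 °C for 6 h. Inocula were then prepared in Sabouraud dextrose broth and incubated at 26 °C. The fungicidal concentration is the one giving total cell death.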
# [2] = tested on: Trichophyton mentagrophytes; experiment: Antifungal activity against Trichophyton mentagrophytes measured every 24 hrs for 14 days by conventional dilution method; type: functional
# Outline: (§2)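 Dilution assay in Sabouraud dextrose broth, inoculum 2 × 10^3–4 cfu/ml. MIC is the lowest concentration with no visible growth after 14 days of incubation. Run alongside a positive growth control and standard drug controls. Tests in duplicate, repeated twice.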
# [3] = tested on: Trichophyton mentagrophytes; experiment: Fungicidal activity against Trichophyton mentagrophytes after 6 hrs; type: functional; outline: as §1
# Candida albicans [4] = experiment: Antifungal activity against Candida albicans 885-653 measured every 24 hrs for 14 days by conventional dilution method; type: functional; outline: as §2
# Escherichia coli [5] = experiment: Antibacterial activity against Escherichia coli F-50 measured every 24 hrs for 5 days by conventional dilution method; type: functional
# Outline: (§3)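 Broth dilution in nutrient broth, inoculum 3 × 10⁵ cfu/ml. MIC is the lowest concentration showing no growth, read visually every 24 h over 5 days. Run alongside a positive growth control and standard drug controls. Tests in duplicate, repeated twice.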
# Staphylococcus aureus [6] = experiment: Antibacterial activity against Staphylococcus aureus 209p measured every 24 hrs for 5 days by conventional dilution method; type: functional; outline: as §3
# Bacillus cereus [7] = experiment: Antibacterial activity against Bacillus cereus 8035 measured every 24 hrs for 5 days by conventional dilution method; type: functional; outline: as §3
# Pseudomonas aeruginosa [8] = experiment: Antibacterial activity against Pseudomonas aeruginosa 9027 measured every 24 hrs for 5 days by conventional dilution method; type: functional; outline: as §3
# Aspergillus niger [9] = experiment: Antifungal activity against Aspergillus niger BKMF-1119 measured every 24 hrs for 14 days by conventional dilution method; type: functional; outline: as §2
# Pseudomonas aeruginosa [10] = experiment: Bactericidal activity against Pseudomonas aeruginosa 9027 after 4 hrs; type: functional; settings: Pseudomonas aeruginosa, 9027, 4 h
# Outline: (§4)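 Tubes contained 1 mL test compound in nutrient agar, 5 to 500 per ml. Bacteria in normal saline broth (3 × 10⁵ cfu/ml, 1 mL) were added and held 4 h, then transferred onto meal-peptone agar plates and incubated at 37 °C. MBC is the dilution giving total cell death.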
# [11] = Acute toxicity in ip dosed mouse; type: organism-based; settings: in vivo
# Outline: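 Mice; each compound given at 5 dose levels, 10 animals per dose (n = 50 per compound). Animals observed for 72 h; toxicity expressed as average lethal dose (LD50) calculated from mortality across dose groups.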
# Escherichia coli [12] = experiment: Bactericidal activity against Escherichia coli F-50 after 4 hrs; type: functional; settings: F-50, 4 h; outline: as §4
# Bacillus cereus [13] = experiment: Bactericidal activity against Bacillus cereus 8035 after 4 hrs; type: functional; settings: Bacillus cereus, 8035, 4 h; outline: as §4
# Staphylococcus aureus [14] = experiment: Bactericidal activity against Staphylococcus aureus 209p after 4 hrs; type: functional; outline: as §4
# Aspergillus niger [15] = experiment: Fungicidal activity against Aspergillus niger BKMF-1119 after 6 hrs; type: functional; settings: BKMF-1119, 6 h; outline: as §1
SMILES,MFC (Candida albicans [1]),MIC [2],MFC [3],MIC (Candida albicans [4]),MIC (Escherichia coli [5]),MIC (Staphylococcus aureus [6]),MIC (Bacillus cereus [7]),MIC (Pseudomonas aeruginosa [8]),MIC (Aspergillus niger [9]),MBC (Pseudomonas aeruginosa [10]),LD50 [11],MBC (Escherichia coli [12]),MBC (Bacillus cereus [13]),MBC (Staphylococcus aureus [14]),MFC (Aspergillus niger [15])
Clc1ccccc1C(c1ccccc1)(c1ccccc1)n1ccnc1 [CLOTRIMAZOLE],0.39 µg/mL,3.13 µg/mL,3.13 µg/mL,0.39 µg/mL,,,,,,,,,,,
CCCCCCn1c(=O)c2c(-c3ccccc3)nc(-c3ccc[n+](Cc4cccc(C[n+]5cccc(-c6nc(-c7ccccc7)c7c(=O)n(CCCCCC)c8ccccc8n67)c5)c4)c3)n2c2ccccc21.[Br-].[Br-],,> 500 µg/mL,,15.6 µg/mL,> 500 µg/mL,12.5 µg/mL,62.5 µg/mL,> 500 µg/mL,> 500 µg/mL,,,,,,
CCCCCCn1c(=O)c2c(-c3ccccc3)nc(-c3ccc[n+](Cc4ccccc4)c3)n2c2ccccc21.[Cl-],500 µg/mL,500 µg/mL,> 500 µg/mL,7.8 µg/mL,> 500 µg/mL,0.97 µg/mL,6.3 µg/mL,> 500 µg/mL,> 500 µg/mL,> 500 µg/mL,61.1 mg/kg,> 500 µg/mL,> 500 µg/mL,50 µg/mL,> 500 µg/mL
O=c1[nH]c2ccccc2n2c(-c3ccc[n+](CCCCCC[n+]4cccc(-c5nc(-c6ccccc6)c6c(=O)[nH]c7ccccc7n56)c4)c3)nc(-c3ccccc3)c12.[Br-].[Br-],,> 500 µg/mL,,> 500 µg/mL,> 500 µg/mL,500 µg/mL,> 500 µg/mL,> 500 µg/mL,> 500 µg/mL,,,,,,
CCCCCCn1c(=O)c2c(-c3ccccc3)nc(-c3ccc[n+](CCCCCC)c3)n2c2ccccc21.[I-],,> 500 µg/mL,,15.6 µg/mL,250 µg/mL,62.5 µg/mL,62.5 µg/mL,500 µg/mL,> 500 µg/mL,,,,,,
O=c1[nH]c2ccccc2n2c(-c3ccc[n+](Cc4ccccc4)c3)nc(-c3ccccc3)c12.[Cl-],,500 µg/mL,,62.5 µg/mL,> 500 µg/mL,31.3 µg/mL,125 µg/mL,> 500 µg/mL,> 500 µg/mL,,65.7 mg/kg,,,,
CCCCCCCCCn1c(=O)c2c(-c3ccccc3)nc(-c3ccc[n+](CCCCCC)c3)n2c2ccccc21.[I-],,> 500 µg/mL,,25 µg/mL,> 500 µg/mL,62.5 µg/mL,125 µg/mL,> 500 µg/mL,> 500 µg/mL,,,,,,
CC1COc2c(N3CCN(C)CC3)c(F)cc3c(=O)c(C(=O)O)cn1c23 (configuration not stated) [OFLOXACIN],,,,,,0.97 µg/mL,1.5 µg/mL,3.1 µg/mL,,,,,,,
Cc1nc(-c2ccc[n+](Cc3ccccc3)c2)n2c1c(=O)[nH]c1ccccc12.[Cl-],,> 500 µg/mL,,> 500 µg/mL,> 500 µg/mL,500 µg/mL,> 500 µg/mL,> 500 µg/mL,> 500 µg/mL,,,,,,
CCn1cc(C(=O)O)c(=O)c2cc(F)c(N3CCNCC3)cc21 [NORFLOXACIN],,,,,1.5 µg/mL,2.42 µg/mL,7.8 µg/mL,3 µg/mL,,5 µg/mL,,5 µg/mL,12.5 µg/mL,5 µg/mL,
Cl.O=c1[nH]c2ccccc2n2c(-c3cccnc3)nc(-c3ccccc3)c12,,> 500 µg/mL,,> 500 µg/mL,> 500 µg/mL,> 500 µg/mL,> 500 µg/mL,> 500 µg/mL,> 500 µg/mL,,,,,,
CCCCCCCCCn1c(=O)c2c(-c3ccccc3)nc(-c3ccc[n+](CCCCCCCCC)c3)n2c2ccccc21.[Br-],500 µg/mL,500 µg/mL,> 500 µg/mL,50 µg/mL,> 500 µg/mL,1.5 µg/mL,6.3 µg/mL,> 500 µg/mL,> 500 µg/mL,> 500 µg/mL,,> 500 µg/mL,500 µg/mL,50 µg/mL,> 500 µg/mL
Cl.O=c1[nH]c2ccccc2n2c(-c3ccccn3)nc(-c3ccccc3)c12,,> 500 µg/mL,,> 500 µg/mL,> 500 µg/mL,> 500 µg/mL,> 500 µg/mL,> 500 µg/mL,> 500 µg/mL,,,,,,
Cn1c(=O)c2c(-c3ccccc3)nc(-c3ccc[n+](Cc4ccccc4)c3)n2c2ccccc21.[Cl-],,500 µg/mL,,62.5 µg/mL,> 500 µg/mL,31.3 µg/mL,125 µg/mL,> 500 µg/mL,> 500 µg/mL,,,,,,
CCCCCCCCCn1c(=O)c2c(-c3ccccc3)nc(-c3ccc[n+](Cc4ccccc4)c3)n2c2ccccc21.[Cl-],500 µg/mL,500 µg/mL,> 500 µg/mL,3.9 µg/mL,> 500 µg/mL,1.95 µg/mL,12.5 µg/mL,> 500 µg/mL,> 500 µg/mL,> 500 µg/mL,,> 500 µg/mL,> 500 µg/mL,50 µg/mL,> 500 µg/mL
CCCCCC[n+]1cccc(-c2nc(-c3ccccc3)c3c(=O)[nH]c4ccccc4n23)c1.[Br-],,> 500 µg/mL,,250 µg/mL,> 500 µg/mL,62.5 µg/mL,125 µg/mL,> 500 µg/mL,> 500 µg/mL,,75.8 mg/kg,,,,
CCCCCCCCCn1c(=O)c2c(-c3ccccc3)nc(-c3ccc[n+](CCCCCCCCC)c3)n2c2ccccc21.[I-],> 500 µg/mL,> 500 µg/mL,> 500 µg/mL,> 500 µg/mL,> 500 µg/mL,7.8 µg/mL,7.8 µg/mL,> 500 µg/mL,> 500 µg/mL,> 500 µg/mL,,> 500 µg/mL,> 500 µg/mL,500 µg/mL,> 500 µg/mL
CCCCCCCCCn1c(=O)c2c(-c3ccccc3)nc(-c3ccc[n+](Cc4cccc(C[n+]5cccc(-c6nc(-c7ccccc7)c7c(=O)n(CCCCCCCCC)c8ccccc8n67)c5)c4)c3)n2c2ccccc21.[Br-].[Br-],,500 µg/mL,,7.8 µg/mL,500 µg/mL,3.9 µg/mL,15.6 µg/mL,> 500 µg/mL,> 500 µg/mL,,108 mg/kg,,,,
O=c1[nH]c2ccccc2n2c(-c3ccc[n+](CCCC[n+]4cccc(-c5nc(-c6ccccc6)c6c(=O)[nH]c7ccccc7n56)c4)c3)nc(-c3ccccc3)c12.[Br-].[Br-],,250 µg/mL,,3.9 µg/mL,> 500 µg/mL,> 500 µg/mL,> 500 µg/mL,> 500 µg/mL,> 500 µg/mL,,,,,,
CCCn1c(=O)c2c(-c3ccccc3)nc(-c3ccc[n+](Cc4ccccc4)c3)n2c2ccccc21.[Cl-],,> 500 µg/mL,,> 500 µg/mL,> 500 µg/mL,62.5 µg/mL,125 µg/mL,> 500 µg/mL,> 500 µg/mL,,,,,,
CCCCCCCCCCCCCCCCCCn1c(=O)c2c(-c3ccccc3)nc(-c3ccc[n+](Cc4ccccc4)c3)n2c2ccccc21.[Cl-],,> 500 µg/mL,,> 500 µg/mL,> 500 µg/mL,500 µg/mL,> 500 µg/mL,> 500 µg/mL,> 500 µg/mL,,,,,,
O=c1c2c(-c3ccccc3)nc3n2c2ccccc2n1CCCCCCCCCCn1c(=O)c2c(-c4ccccc4)nc(n2c2ccccc21)-c1ccc[n+](c1)Cc1cccc(c1)C[n+]1cccc-3c1.[Br-].[Br-],,> 500 µg/mL,,250 µg/mL,> 500 µg/mL,125 µg/mL,> 500 µg/mL,> 500 µg/mL,> 500 µg/mL,,,,,,
CC(C)C[C@@H]1NC(=O)[C@H](CCCN)NC(=O)[C@H](C(C)C)NC(=O)[C@@H]2CCCN2C(=O)[C@@H](Cc2ccccc2)NC(=O)[C@H](CC(C)C)NC(=O)[C@H](CCCN)NC(=O)[C@H](C(C)C)NC(=O)[C@@H]2CCCN2C(=O)[C@@H](Cc2ccccc2)NC1=O [GRAMICIDIN S] (cyclo(L[dF]PV[Orn]L[dF]PV[Orn])),,,,,,,,,,,26 mg/kg,,,,
O=C(O)c1cn(C2CC2)c2cc(N3CCNCC3)c(F)cc2c1=O [CIPROFLOXACIN],,,,,,0.25 µg/mL,0.25 µg/mL,,,0.5 µg/mL,,0.5 µg/mL,0.25 µg/mL,0.25 µg/mL,
CCCC[n+]1cccc(-c2nc(-c3ccccc3)c3c(=O)[nH]c4ccccc4n23)c1.[I-],,> 500 µg/mL,,> 500 µg/mL,> 500 µg/mL,500 µg/mL,> 500 µg/mL,> 500 µg/mL,> 500 µg/mL,,63.2 mg/kg,,,,
C[C@@H]1[C@H](O)[C@@H](C)/C=C/C=C/C=C/C=C/C=C/C=C/C=C/[C@H](O[C@@H]2O[C@H](C)[C@@H](O)[C@H](N)[C@@H]2O)C[C@@H]2O[C@](O)(C[C@@H](O)C[C@@H](O)[C@H](O)CC[C@@H](O)C[C@@H](O)CC(=O)O[C@H]1C)C[C@H](O)[C@H]2C(=O)O [AMPHOTERICIN B],50 µg/mL,3.13 µg/mL,250 µg/mL,0.97 µg/mL,,,,,20 µg/mL,,27.7 mg/kg,,,,250 µg/mL
